This passage reports MIC, LC30 and IC50 results from ChEMBL document CHEMBL3232728, “Synthesis, molecular docking and biological evaluation of metronidazole derivatives containing piperazine skeleton as potential antibacterial agents” (Bioorg Med Chem, 2014).

One data set relates to Escherichia coli. Briefly: Antibacterial activity against Escherichia coli ATCC 25922 after 24 hrs by two-fold serial dilution method. The class given is functional. To be noted: ATCC 25922, 24 h. The procedure, abridged:
(§1)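 Run in Mueller-Hinton medium, read by MTT method, with compounds tested in nutrient broth (NB) by two-fold serial dilution. Seeded broth containing microbial spores was prepared in NB from 24 h old cultures grown on nutrient agar.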

Data set [1] is described as follows: Toxicity in RBC (unknown origin) assessed as hemolysis. The class given is cell-based. To be noted: erythrocyte.
Data set [2] in a line: Inhibition of Staphylococcus aureus TyrRS compound preincubated for 10 mins by liquid scintillation counting in presence of L-ring-3,5-[3H]tyrosine.
Another data set deals with Bacillus subtilis. The data set is described as follows: Antibacterial activity against Bacillus subtilis ATCC 530 after 24 hrs by two-fold serial dilution method. The class given is functional. The settings on record: ATCC 530, 24 h. The method in brief: as §1
For another data set, the system named is Pseudomonas aeruginosa. The data set is described as follows: Antibacterial activity against Pseudomonas aeruginosa ATCC 27853 after 24 hrs by two-fold serial dilution method. The class given is functional. To be noted: ATCC 27853, 24 h. The method in brief: as §1
For the next data set, the system named is Staphylococcus aureus. The data set is described as follows: Antibacterial activity against Staphylococcus aureus ATCC 25923 after 24 hrs by two-fold serial dilution method. The format is functional. To be noted: ATCC 25923, 24 h. The method in brief:
as §1

Molecules are shown by their SMILES. Converted amounts (≈) assume the structure as drawn.

Usually MIC stands for the lowest concentration that inhibits growth of the organism. A low value points to greater potency. By IC50 is commonly meant the midpoint of a concentration-inhibition curve. `COc1cccc(N2CCN(CCn3c([N+](=O)[O-])cnc3C)CC2)c1`: the minimum inhibitory concentration (MIC) with Escherichia coli was more than 50 µg/mL; in the data set with Bacillus subtilis, 0.805 µg/mL (≈ 2.33 µM); against Pseudomonas aeruginosa, more than 50 µg/mL; against Staphylococcus aureus, 0.656 µg/mL (≈ 1.9 µM). Besides, the LC30 in data set [1] is more than 10000 µg/mL. The IC50 in data set [2] is 7.65 µM.

Consider `Cc1ncc([N+](=O)[O-])n1CCN1CCN(c2ccccc2)CC1`, for which the MIC is more than 50 µg/mL in the data set on Escherichia coli, 1.55 µg/mL (≈ 4.92 µM) against Bacillus subtilis, more than 50 µg/mL against Pseudomonas aeruginosa and more than 50 µg/mL against Staphylococcus aureus. For the same compound, in data set [1], the LC30 is more than 10000 µg/mL. Moreover, the IC50 in data set [2] turned out to be 20.5 µM.

Regarding `Cc1ncc([N+](=O)[O-])n1CCN1CCN(c2ccc(F)cc2)CC1`, the minimal inhibitory concentration (MIC) with Escherichia coli, against Bacillus subtilis, against Pseudomonas aeruginosa and with Staphylococcus aureus was more than 50 µg/mL each time. Also, in data set [1], the LC30 is more than 10000 µg/mL. Moreover, the IC50 in data set [2] was determined as 25.2 µM.

Take `Cc1ncc([N+](=O)[O-])n1CCN1CCN(c2cccc(Cl)c2Cl)CC1`: the MIC in the data set with Escherichia coli was more than 50 µg/mL; in the data set on Bacillus subtilis, 14.4 µg/mL (≈ 37.4 µM); in the data set on Pseudomonas aeruginosa it was more than 50 µg/mL; against Staphylococcus aureus, 11.1 µg/mL (≈ 28.9 µM). In addition, the LC30 in data set [1] is more than 10000 µg/mL. Besides, the IC50 in data set [2] was 13.6 µM.

Regarding `Cc1ncc([N+](=O)[O-])n1CCN1CCN(c2ccccc2Cl)CC1`, the MIC against Escherichia coli was more than 50 µg/mL; against Bacillus subtilis, 0.142 µg/mL (≈ 0.406 µM); in the data set on Pseudomonas aeruginosa it was more than 50 µg/mL; in the data set on Staphylococcus aureus, 0.203 µg/mL (≈ 0.58 µM). In addition, the LC30 in data set [1] was more than 10000 µg/mL. Further, the IC50 in data set [2] was 0.0086 µM.

As to `Cc1ncc([N+](=O)[O-])n1CCN1CCN(c2ccccc2F)CC1`, the MIC in the data set with Escherichia coli was more than 50 µg/mL; in the data set on Bacillus subtilis, more than 50 µg/mL; with Pseudomonas aeruginosa, more than 50 µg/mL; against Staphylococcus aureus, 17.1 µg/mL (≈ 51.3 µM). The LC30 in data set [1] is more than 10000 µg/mL. For the same compound, in data set [2], the IC50 is 23.4 µM.

Consider `Cc1ncc([N+](=O)[O-])n1CCN1CCN(c2cccc(Cl)c2)CC1`, for which the MIC in the data set with Escherichia coli was more than 50 µg/mL; in the data set on Bacillus subtilis, 2.57 µg/mL (≈ 7.34 µM); against Pseudomonas aeruginosa it was more than 50 µg/mL; against Staphylococcus aureus, 1.8 µg/mL (≈ 5.15 µM). For the same compound, the LC30 in data set [1] was more than 10000 µg/mL. Also, in data set [2], the IC50 amounted to 10.5 µM.

Consider `COc1ccccc1N1CCN(CCn2c([N+](=O)[O-])cnc2C)CC1`, for which the MIC is more than 50 µg/mL in the data set with Escherichia coli, 0.272 µg/mL (≈ 0.787 µM) in the data set with Bacillus subtilis, more than 50 µg/mL with Pseudomonas aeruginosa and 0.583 µg/mL (≈ 1.69 µM) in the data set with Staphylococcus aureus. Besides, the LC30 in data set [1] is more than 10000 µg/mL. Also, the IC50 in data set [2] worked out at 1.12 µM.

As to `Cc1ncc([N+](=O)[O-])n1CCN1CCN(c2cccc(C(F)(F)F)c2)CC1`, the MIC against Escherichia coli is more than 50 µg/mL; in the data set with Bacillus subtilis it was 3.29 µg/mL (≈ 8.58 µM); against Pseudomonas aeruginosa it was more than 50 µg/mL; in the data set with Staphylococcus aureus, 18.1 µg/mL (≈ 47.2 µM). Further, the LC30 in data set [1] was more than 10000 µg/mL. For the same compound, the IC50 in data set [2] came out at 15.3 µM.

On to `Cc1ccc(N2CCN(CCn3c([N+](=O)[O-])cnc3C)CC2)c(C)c1`, for which the MIC against Escherichia coli was more than 50 µg/mL; in the data set on Bacillus subtilis it was 4.31 µg/mL (≈ 12.6 µM); against Pseudomonas aeruginosa, more than 50 µg/mL; in the data set on Staphylococcus aureus, 1.61 µg/mL (≈ 4.69 µM). For the same compound, in data set [1], the LC30 is more than 10000 µg/mL. In addition, in data set [2], the IC50 amounted to 12.6 µM.

Regarding `Cc1ncc([N+](=O)[O-])n1CCN1CCN(c2ccc(Cl)c(Cl)c2)CC1`, the MIC in the data set with Escherichia coli is more than 50 µg/mL; against Bacillus subtilis it was 6.83 µg/mL (≈ 17.8 µM); with Pseudomonas aeruginosa it was more than 50 µg/mL; in the data set with Staphylococcus aureus, 11.6 µg/mL (≈ 30.1 µM). In data set [1], the LC30 was more than 10000 µg/mL. The IC50 in data set [2] was 16.2 µM.

`COc1ccc(N2CCN(CCn3c([N+](=O)[O-])cnc3C)CC2)cc1`: the minimum inhibitory concentration (MIC) was more than 50 µg/mL against Escherichia coli, 0.033 µg/mL (≈ 0.0955 µM) in the data set on Bacillus subtilis, more than 50 µg/mL against Pseudomonas aeruginosa and 0.123 µg/mL (≈ 0.356 µM) against Staphylococcus aureus. The LC30 in data set [1] was more than 10000 µg/mL. Also, the IC50 in data set [2] amounted to 0.0067 µM.

As for `Cc1ncc([N+](=O)[O-])n1CCN1CCN(C(c2ccccc2)c2ccccc2)CC1`, the MIC against Escherichia coli is more than 50 µg/mL; against Bacillus subtilis, 0.011 µg/mL (≈ 0.0271 µM); in the data set with Pseudomonas aeruginosa, more than 50 µg/mL; with Staphylococcus aureus, 0.003 µg/mL (≈ 0.0074 µM). Also, in data set [1], the LC30 was more than 10000 µg/mL. The IC50 in data set [2] is 0.0024 µM.

As to `Cc1ncc([N+](=O)[O-])n1CCN1CCN(C(c2ccccc2)c2ccc(Cl)cc2)CC1` (configuration not stated), the MIC is more than 50 µg/mL in the data set with Escherichia coli, 0.185 µg/mL (≈ 0.421 µM) in the data set with Bacillus subtilis, more than 50 µg/mL in the data set with Pseudomonas aeruginosa and 0.593 µg/mL (≈ 1.35 µM) with Staphylococcus aureus. Further, the LC30 in data set [1] was more than 10000 µg/mL. The IC50 in data set [2] is 1.72 µM.

For the compound `Cc1ncc([N+](=O)[O-])n1CCN1CCN(C(c2ccc(F)cc2)c2ccc(F)cc2)CC1`, the MIC against Escherichia coli, in the data set with Bacillus subtilis, against Pseudomonas aeruginosa and with Staphylococcus aureus was more than 50 µg/mL throughout. In data set [1], the LC30 is more than 10000 µg/mL. Besides, the IC50 in data set [2] is 25.8 µM.

Consider `O=C(N[C@H](CO)[C@H](O)c1ccc([N+](=O)[O-])cc1)C(Cl)Cl` [CHLORAMPHENICOL], for which the MIC against Escherichia coli worked out at 0.064 µg/mL (≈ 0.198 µM); against Bacillus subtilis, 0.078 µg/mL (≈ 0.241 µM); in the data set on Staphylococcus aureus, 0.178 µg/mL (≈ 0.551 µM).

Consider `CC1(C)S[C@@H]2[C@H](NC(=O)Cc3ccccc3)C(=O)N2[C@H]1C(=O)O` [PENICILLIN G], for which the MIC against Escherichia coli is 22.8 µg/mL (≈ 68.3 µM); against Bacillus subtilis it was 0.335 µg/mL (≈ 1 µM); in the data set on Pseudomonas aeruginosa, 18.6 µg/mL (≈ 55.7 µM); in the data set on Staphylococcus aureus it was 1.02 µg/mL (≈ 3.06 µM).
